From ChEMBL document CHEMBL4513216, “Probing the Open Global Health Chemical Diversity Library for Multistage-Active Starting Points for Next-Generation Antimalarials” (ACS Infect Dis, 2020)

Assay: Toxicity liver stage against HepG2, at 10uM
Type: cell-based
Parameters: test concentration 10 uM, cell line HepG2-A16-CD81EGFP
Details: human, HepG2-A16-CD81EGFP cells; read-out: INHIBITION
How it was run: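 Uninfected HepG2-A16-CD81EGFP cells, 3 × 10^3 per well, 1536-well, plated on prespotted compound at 10 μM final, parasite-free screening media added to match infected plates; puromycin 10 μM positive, DMSO 0.5% negative; run in parallel with 48 h PbLuc assay at 37 °C, 5% CO2; viability by CellTiter-Glo luminescence, normalized to controls.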

Compound | cytotoxicity at 10 µM
c1ccc(CN2CCC3(CC2)Nc2ccccc2CO3)cc1 | -0.719%
COCc1cc(CC2(NC3CCCCC3)COC2)no1 | 0.66%
COCCn1/c(=N\C(=O)CN(C)S(C)(=O)=O)sc2cc(OC)ccc21 | -7.93%
c1cncc(COCC2CN(Cc3ccco3)Cc3ccnn3C2)c1 (stereo unspecified) | -14.4%
CSc1ncn(-c2nc(NC3CC3)nc(N(C)C)n2)n1 | -6.75%
CN(C)Cc1cnc(C2CCN(C(=O)c3cc(F)cc(F)c3)C2)[nH]1 (stereo unspecified) | 2.5%
Cc1ccc2nc(CN(C)Cc3ccc(C)o3)cc(=O)n2c1 | -3.02%
Cc1nnc2n1CC(CNCc1nc(-c3cccs3)no1)CC2 (stereo unspecified) | 10.1%
CC1(C)CN(C(=O)CCc2nc(-c3ccncc3)no2)CCO1 | -3.16%
COc1ccccc1CNCCc1cccc(C(N)=O)c1 | 3.65%
COCCNC(=O)c1ccc(NCc2c(C)noc2C)cc1Cl | 0.678%
COc1ccc(CNC(=O)NC2CCN(CC3CCCC3)CC2)cn1 | -8.01%
Cc1ccc(S(=O)(=O)N2CC[C@@H](O)C2)c(F)c1 | -10.2%
CC(C)(C)n1ncc2c(=O)[nH]c(N3CCC4(CCCCC4)C3)nc21 | -7.72%
O=C(c1ccc(OCC2CC2)cc1)N1CCOCC1c1ncon1 (stereo unspecified) | 1.79%
CC(C)C(C)NC(=O)Nc1cccc2c1CCN(S(C)(=O)=O)C2 (stereo unspecified) | -11.3%
CC(=O)N1CCN(CCNS(=O)(=O)c2cccc(F)c2)CC1 | 6.99%
COc1ccc2cccc(CC(=O)NCCc3n[nH]c(=O)[nH]3)c2c1 | -3.59%
Cn1ccnc1SCC(=O)NCCC1CCCO1 (stereo unspecified) | -2.49%
O=C(c1c[nH]c2ncccc12)N(Cc1ccco1)C1CCCC1 | 2.07%
Cc1nc(-c2ccc(Cl)s2)sc1C(=O)N(C)CC(N)=O | -7.08%
Cc1nc(S(=O)(=O)CCn2cccn2)n(CC2CCCO2)c1C (stereo unspecified) | -4.34%
c1cc(CN2CCCCC2)cc(NCc2cc[nH]n2)c1 | -6.05%

Compound | cytotoxicity at 10 µM
Cn1cccc1C(=O)N1C[C@H]2CN(CC3CC3)C(=O)[C@H]2C1 | -103%
CN1CCN(S(C)(=O)=O)Cc2cccnc21 | -112%
COCCN1CCN(C(=O)c2ccc(C)cc2OC)[C@H]2CS(=O)(=O)C[C@H]21 | -3.81%
CCC1CN(C(=O)c2ccccc2N2CCOCC2)CCN1C(C)C (stereo unspecified) | 7.72%
O=S1(=O)COCCN1CCOc1ccccc1 | 5.1%
CCCn1cnnc1CN(C)C(=O)C1CCC(=O)N(C2CCCC2)C1 (stereo unspecified) | 2.95%
Cc1nccn1C1(C(=O)O)CCN(Cc2ccc3occc3c2)CC1 | -1.61%
OC[C@H]1CCN(Cc2ccc3ccccc3n2)C[C@@H]1O | -6%
COCCCN1CC2(CCC1=O)CCN(Cc1cc(C(C)C)no1)CC2 | -2.1%
CN1CCCN(C(C(=O)O)c2ccc3c(c2)OCO3)CC1 (stereo unspecified) | 1.83%
CCCN1CCN(C(=O)c2cnc(C)nc2)[C@H]2CS(=O)(=O)C[C@H]21 | 0.0652%
O=C(NC1CCCN(CCCc2ccccc2)C1)c1ccncc1 (stereo unspecified) | 0.524%
COCCNc1nc2c(c(NCc3cnc(C)cn3)n1)CCNCC2 | -0.106%
Cc1noc(C(C)C)c1C(=O)NCC(c1cccs1)N(C)C (stereo unspecified) | -14.5%
Cc1[nH]ncc1C(=O)N1CCCC1c1noc(C2CC2)n1 (stereo unspecified) | -18.1%
CC(=O)Nc1nc(C(=O)N2CCCC2c2noc(C3CC3)n2)cs1 (stereo unspecified) | -10.5%
O=C(c1cnn2cccnc12)N1CCCC(n2ccnc2)C1 (stereo unspecified) | -29.7%
Cc1nn2cccnc2c1C(=O)N1CCCC(n2ccnc2C)C1 (stereo unspecified) | -9.53%
CN(Cc1ccccc1)CC(O)Cn1cnc2ccccc2c1=O (stereo unspecified) | -5.02%
COc1cccc(-n2nnc(C(=O)N3CCCC3)c2C)c1 | -5.41%
CN(Cc1ccccc1O)C(=O)NC1CCCN(c2ncccn2)C1 (stereo unspecified) | -0.421%
Cn1cccc1CN1CCC2(CC1)CN(c1ncccn1)CCO2 | -4%
Cn1cc(CN2CCn3c(CNC(=O)c4cccn4C)cnc3C2)cn1 | -3.47%
